# This is a sample that favours compounds with a hit; in the whole collection about 3% have one here.
# TRPC4 block: blocks the mouse TRPC4 cation channel; HEK293 TRPC4beta/mu-opioid, DAMGO-evoked Fluo4 calcium flux; hits give low values; B-score at 10 µM; 0.39% of 300,000 active; AID 2247;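 active = B-score over 3 SD under the library average, no early fluorescence shift, positive overall ratio signal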
# Target sequence (Q9QUQ5 whole entry, looked up): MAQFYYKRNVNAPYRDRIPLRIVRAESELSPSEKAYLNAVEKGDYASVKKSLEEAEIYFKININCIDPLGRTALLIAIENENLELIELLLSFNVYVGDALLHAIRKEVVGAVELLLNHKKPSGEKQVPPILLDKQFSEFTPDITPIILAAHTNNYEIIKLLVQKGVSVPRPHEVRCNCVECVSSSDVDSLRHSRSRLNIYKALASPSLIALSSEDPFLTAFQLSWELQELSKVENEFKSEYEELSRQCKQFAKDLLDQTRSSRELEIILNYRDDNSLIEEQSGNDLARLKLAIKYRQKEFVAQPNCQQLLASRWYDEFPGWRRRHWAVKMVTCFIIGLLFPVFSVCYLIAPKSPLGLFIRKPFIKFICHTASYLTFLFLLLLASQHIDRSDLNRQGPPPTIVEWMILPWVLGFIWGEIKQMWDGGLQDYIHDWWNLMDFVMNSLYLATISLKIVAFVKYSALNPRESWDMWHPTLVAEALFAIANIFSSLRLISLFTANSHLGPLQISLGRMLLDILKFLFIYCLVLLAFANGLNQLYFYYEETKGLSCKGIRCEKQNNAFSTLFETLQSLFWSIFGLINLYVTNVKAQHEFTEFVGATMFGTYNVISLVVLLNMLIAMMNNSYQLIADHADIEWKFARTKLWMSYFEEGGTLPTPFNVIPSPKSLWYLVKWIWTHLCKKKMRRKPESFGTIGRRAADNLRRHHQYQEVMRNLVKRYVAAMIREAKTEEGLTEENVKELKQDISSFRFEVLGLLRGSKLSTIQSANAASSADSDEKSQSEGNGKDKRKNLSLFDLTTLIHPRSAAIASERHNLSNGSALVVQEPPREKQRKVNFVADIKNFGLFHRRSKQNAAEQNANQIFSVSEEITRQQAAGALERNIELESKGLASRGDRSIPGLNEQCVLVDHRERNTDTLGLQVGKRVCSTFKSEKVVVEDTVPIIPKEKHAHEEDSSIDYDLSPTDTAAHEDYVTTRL
#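 Assay system: HEK293 cells with stable TRPC4beta plus mu-opioid receptor expression; Probe or stimulus: DAMGO in two steps, submaximal then maximal; Dosing: single-point compound dosing; Measured by: Fluo4 calcium-dye fluorescence, kinetic read; Read-out basis: B score from integrated Fluo4 fluorescence ratio.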
# Kir21 block: Kir2.1 (mouse) channel inhibition; HEK293-Kir2.1, FluxOR thallium flux fluorescence; hits give low values; B-score at 10 µM; 0.85% of 310,000 active;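 active = fluorescence ratio B-score at or below minus 3 SD of library scores, with starting-brightness B-score within 2 SD, cut at about -4.2 in these data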;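 note: channel flux triggered by added potassium and thallium sulfate stimulus; B-score of peak minus minimum fluorescence over baseline after thallium stimulus; more negative B-score means stronger Kir2.1 block with less thallium influx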
# TRPC4 act: activators of mouse TRPC4 channel. Q9QUQ5. 0.49% of 310,000 active. B-score at 10 µM. HEK293 TRPC4beta/mu-opioid, Fluo4 calcium fluorescence; hits give high values;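 active = B-score above 5 SD of library B-scores, and initial fluorescence ratio not above library mean plus 5 SD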;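 note: positive B-score marks a calcium rise read as TRPC4 activation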
#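 Assay system: HEK293 cells stably co-expressing mouse TRPC4beta and mu-opioid receptor / Timing: Fluo4 dye loading 45 min at room temperature, 110 s recording / Signal: Fluo4 calcium-sensitive dye fluorescence, kinetic, 1 Hz baseline / Read-out: integrated baseline-normalised fluorescence ratio, converted to per-well B score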
# TRPC6 inh: blocks the mouse TRPC6 cation channel; B-score at 10 µM; AID 2553; Q61143; HEK293-TRPC6, membrane potential dye, ACh-evoked depolarization; hits give low values; 1.1% of 310,000 active;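 active = B-score under library mean minus 3 SD, initial fluorescence not abnormally high, positive integrated signal ratio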;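 note: B-score derived from integrated fluorescence ratio over the kinetic read; more negative B-score means stronger inhibition of depolarization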
# TRPC6 activator: activators of mouse TRPC6 channel; Q61143; 0.13% of 310,000 active; HEK293-TRPC6 membrane potential dye fluorescence; hits give high values; B-score at 10 µM; AID 2550;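 active = B-score of the integrated fluorescence ratio above library mean plus 3 SD, and starting fluorescence ratio within library mean plus 5 SD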;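 note: higher score means more depolarization so channel activation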
# TRPC4 potent: allosteric potentiators of mouse TRPC4 channel; AID 2227; B-score at 10 µM; 0.42% of 310,000 active; HEK293 TRPC4beta/mu-opioid, DAMGO EC20, Fluo-4 Ca2+ flux; hits give high values;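 active = B-score of calcium response area above 5 SD of library B-scores, with initial fluorescence ratio within 5 SD of library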;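 note: B-score of integrated fluorescence ratio over time as area under calcium response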
# TRPC4 sel inh 2: second check of whether TRPC6 inhibitors also affect mouse TRPC4. 42% of 920 active. inhibition, % at 10 µM. HEK293 TRPC4/MOR, membrane potential dye fluorescence; channel activated by saturating DAMGO dose. shares compounds with TRPC6 inh. AID 2776;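 active = compounds whose fluorescence signal differed from control wells by over 3 SD, either direction, in both duplicate plates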
# TRPC4 spec: mouse TRPC4 off-target activity of TRPC6 inhibitors; shares compounds with TRPC6 inh; HEK293 TRPC4/mu-opioid, membrane potential fluorescence; activity change, negative = inhibition, % at 10 µM; 61% of 920 active;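 active = rise or fall in signal beyond 3 SD of buffer-only wells in both replicate plates, either sign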;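 note: integrated kinetic ratio of fluorescence range over baseline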
# HEK293 MPD ctr 2-1: second counter-screen for TRPC6 inhibitors: parental HEK293 cells; shares compounds with TRPC6 inh; parental HEK293 membrane potential dye fluorescence; maximal acetylcholine challenge after compound addition; signal change vs control, % at 10 µM; 31% of 920 active; AID 2779;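 active = membrane potential signal moving either way by over 3 SD of the maximum-effect control, in both duplicate plates, meaning non-specific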
# HEK293 MPD ctr-1: counter-screen for TRPC6 inhibitors: effect in parental HEK293 cells | 60% of 920 active | parental HEK293 membrane potential dye fluorescence | membrane potential signal change, % at 10 µM | shares compounds with TRPC6 inh;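 active = membrane potential signal shifting up or down by more than 3 SD of buffer-only wells, on both duplicate plates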
# HEK293 MPD ctr-2: parental HEK293 nonspecific activity of TRPC6 modulators | shares compounds with TRPC6 inh | membrane potential dye fluorescence | membrane potential signal change, % at 10 µM | 51% of 2,400 active | AID 488924;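 active = membrane potential signal moves up or down beyond 5 SD from buffer-only wells, on both duplicate plates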
# HEK293 MPD ctr 2-2: second check of TRPC6 modulator effects in parental HEK293 cells; inhibition, % at 10 µM; AID 488926; 14% of 2,400 active; shares compounds with TRPC6 inh; membrane potential dye fluorescence; after compound, maximal acetylcholine stimulation;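 active = membrane potential signal drops by more than 5 SD from the mean control signal, in both duplicate plates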;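 note: plate controls were acetylcholine ECmax control wells for no effect and buffer only wells for full effect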
# TRPC4 ctr mod: tests whether TRPC6 modulators also affect mouse TRPC4; shares compounds with TRPC6 inh; HEK293 TRPC4/mu-opioid, membrane potential fluorescence; percent change from control (negative = decrease, positive = increase), % at 10 µM; 69% of 2,400 active;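 active = membrane potential signal moved up or down beyond 5 SD of buffer control wells, in both duplicate plates, actives on both sides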;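 note: plate controls were assay buffer wells for no effect and DAMGO maximal-effect wells for full effect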
# TRPC4/MOR inh 2: mouse TRPC4 off-target activity of TRPC6 modulators, second screen; shares compounds with TRPC6 inh; HEK293 TRPC4/mu-opioid, membrane potential dye fluorescence; stimulated with maximal-effect DAMGO; inhibition, % at 10 µM; 55% of 2,400 active; AID 488928;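 active = drop in membrane potential signal beyond 5 SD of the control wells in both duplicate plates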;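 note: TRPC4 counter screen for TRPC6 hits run under conditions tuned for TRPC6 not TRPC4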
# TRPC6 block conf: confirmation of mouse TRPC6 inhibitors. shares compounds with TRPC6 inh. HEK293-TRPC6, membrane potential dye, ACh-evoked depolarization. inhibition, % at 10 µM. 43% of 3,300 active. AID 488960;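 active = fluorescence ratio falls more than 5 SD below the full-stimulation control mean, in both duplicate runs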;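 note: integrated fluorescence ratio of peak minus minimum over baseline after agonist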
# TRPC6 act conf: mouse TRPC6 activator confirmation; activation, % at 10 µM; 11% of 2,800 active; AID 488961; HEK293-TRPC6 membrane potential dye fluorescence, FDSS; shares compounds with TRPC6 inh;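 active = ratio signal rise beyond 5 SD above unstimulated control wells' mean, seen in both duplicate runs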;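 note: plate controls were buffer EC0 wells for no effect and acetylcholine ECmax response for full effect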
# * marks the source's active call; other numbers are inactive results; i = inactive; nt = no result given.
SMILES,TRPC4 block,Kir21 block,TRPC4 act,TRPC6 inh,TRPC6 activator,TRPC4 potent,HEK293 MPD ctr-2,HEK293 MPD ctr 2-2,TRPC4 ctr mod,TRPC4/MOR inh 2,TRPC6 block conf,TRPC6 act conf,others
O=[N+]([O-])c1ccc(N2CCOCC2)nc1,i,-1.1,i,i,i,i,nt,nt,nt,nt,nt,nt,
COc1cc(C(=O)OCC(=O)N2CCN(C(C)=O)CC2)ccc1OCC(C)C,i,0.91,i,i,i,i,nt,nt,nt,nt,nt,nt,
CC(=O)c1cccc(NC(=O)NC2CC3CCCC(C2)N3CC(C)C)c1 (stereo not drawn),i,-0.05,i,-8.8*,17*,i,i,i,i,i,46%*,110%*,
CCc1ccc(/C=C2/SC(=S)N(CCC(=O)NCCCN3CCOCC3)C2=O)cc1,i,-1.8,i,-5.8*,i,i,i,i,i,45%*,39%*,i,
Cc1cc(C(=O)NNc2ccc(F)cc2)no1,i,0.17,i,i,i,i,nt,nt,nt,nt,nt,nt,
CC(C)C(O)(C#CCN1CCCCCC1)c1ccccc1 (stereo not drawn),i,-1.8,i,-7.1*,i,i,nt,nt,nt,nt,61%*,nt,TRPC4 sel inh 2=i;TRPC4 spec=13%*;HEK293 MPD ctr 2-1=i;HEK293 MPD ctr-1=11%*
CCC1=C(c2ccc(C)cc2)S(=O)(=O)N=C1N1CCC(C(=O)NCCCN2CCCCC2C)CC1 (stereo not drawn),i,-0.09,i,i,i,i,nt,nt,nt,nt,nt,nt,
COc1ccccc1OCC(=O)NCC(C)NC(=O)COc1ccccc1OC (stereo not drawn),i,-0.04,i,i,i,i,nt,nt,nt,nt,nt,nt,
Cc1onc(-c2c(Cl)cccc2Cl)c1NC(=O)N1CCSCC1,i,-0.53,i,i,12*,i,i,i,i,i,i,i,
C=CCOC(=O)C1=C(C)N(C)C(=O)NC1c1cc2c(cc1Br)OCO2 (stereo not drawn),i,-1.1,i,-5.4*,i,i,i,i,i,i,i,i,
O=C1NC(=O)C(Cc2ccccc2)(c2cccnc2)N1 (stereo not drawn),i,0.98,i,i,i,i,nt,nt,nt,nt,nt,nt,
COCCCN1C(=O)C(=O)/C(=C(/O)c2ccc(S(=O)(=O)N3CCOCC3)cc2)C1c1ccc(OC)cc1 (stereo not drawn),i,-0.4,i,i,i,i,nt,nt,nt,nt,nt,nt,
Cc1ccc(OCC(=O)NCCC2=CCCCC2)cc1,i,-0.7,i,-5*,i,i,i,i,i,i,i,i,
Cc1ccc(NC(=O)c2ccc(-n3cncn3)c([N+](=O)[O-])c2)cc1,i,0.95,i,i,i,i,nt,nt,nt,nt,nt,nt,
O=C(NCCCN1CCOCC1)c1ccc(Sc2ccc(F)cc2)c([N+](=O)[O-])c1,i,-0.53,i,i,i,i,nt,nt,nt,nt,nt,nt,
Cc1cc(C(C)(C)C)oc1C(=O)OCC(=O)NC1CCCCC1,i,0.77,i,-5.3*,i,i,i,i,26%*,i,53%*,nt,
c1ccc(N2CCN(c3nc(NCc4ccco4)c4ccccc4n3)CC2)cc1,i,1.4,i,i,i,i,nt,nt,nt,nt,nt,nt,
O=C(C1CC(=O)N(c2ccc3c(c2)OCCO3)C1)N1CCN(c2cccc(C(F)(F)F)c2)CC1 (stereo not drawn),i,2.2,i,i,i,i,nt,nt,nt,nt,nt,nt,
COCCOC(=O)c1nccnc1C(=O)Nc1ccc(S(=O)(=O)N2CCOCC2)cc1,i,-0.2,i,-6.2*,i,i,i,i,i,i,i,i,
CC1Cc2ccccc2N1C(=O)c1ccc(N2CCCCC2)c([N+](=O)[O-])c1 (stereo not drawn),i,-0.16,i,-5.8*,i,i,i,i,i,i,i,i,
Cc1ccccc1NS(=O)(=O)c1ccc(C(=O)NCCCN2CCOCC2)cc1,i,0.77,i,i,i,i,nt,nt,nt,nt,nt,nt,
CC(=O)c1ccc(N(C(=O)CS(=O)CC(=O)Nc2ccc(F)cc2)C(C(=O)NC2CCCCC2)c2cccs2)cc1 (stereo not drawn),i,0.06,i,i,i,i,nt,nt,nt,nt,nt,nt,
COC(=O)C1=C(C)N(c2cc(C)cc(C)c2)/C(=C/c2ccc(O)cc2)C1=O,i,-0.02,i,-7.7*,i,i,i,i,-16%*,67%*,i,i,
CC(C)Oc1ccc(C(CCN)C2CCCCC2)cc1 (stereo not drawn),i,-8.3*,i,-6.7*,i,i,nt,nt,nt,nt,i,i,TRPC4 sel inh 2=51%*;TRPC4 spec=i;HEK293 MPD ctr 2-1=i;HEK293 MPD ctr-1=i
O=C(CNC1CCCC1)Nc1ccc(N2CCCCCC2)cc1,i,-0.37,i,-5.3*,i,i,i,i,-13%*,66%*,66%*,i,
CCOc1ccc(C(=O)CCN2CCCCCC2)cc1,i,-0.04,i,i,i,i,nt,nt,nt,nt,nt,nt,
CCN(CC)S(=O)(=O)c1cc(NC(=O)c2ccc(-n3cncn3)c([N+](=O)[O-])c2)ccc1C,i,-2.4,i,i,i,i,nt,nt,nt,nt,nt,nt,

# Assay outcomes deposited in PubChem by Johns Hopkins Ion Channel Center.
